Series [1] in a line: Protein binding in human plasma. It is filed as ADME, cell-free. The following applies: read-out: PPB (converted).
In series [2] the target is Cytochrome P450 2D6 (Homo sapiens, UniProt P10635). Description: Inhibition of CYP2D6 (unknown origin). It is filed as ADME.
Series [3] can be described thus: Half life in C57BL/6 mouse. It is filed as ADME. The following applies: in vivo.
The nature of series [4]: Protein binding in C57BL/6 mouse plasma. It is filed as ADME, cell-free. Particulars: read-out: PPB (converted).
For series [5], the target named is Voltage-gated inwardly rectifying potassium channel KCNH2 (Homo sapiens, UniProt Q12809). The experiment in a line: Inhibition of hERG (unknown origin).
Sequence of Voltage-gated inwardly rectifying potassium channel KCNH2 (Q12809 whole entry): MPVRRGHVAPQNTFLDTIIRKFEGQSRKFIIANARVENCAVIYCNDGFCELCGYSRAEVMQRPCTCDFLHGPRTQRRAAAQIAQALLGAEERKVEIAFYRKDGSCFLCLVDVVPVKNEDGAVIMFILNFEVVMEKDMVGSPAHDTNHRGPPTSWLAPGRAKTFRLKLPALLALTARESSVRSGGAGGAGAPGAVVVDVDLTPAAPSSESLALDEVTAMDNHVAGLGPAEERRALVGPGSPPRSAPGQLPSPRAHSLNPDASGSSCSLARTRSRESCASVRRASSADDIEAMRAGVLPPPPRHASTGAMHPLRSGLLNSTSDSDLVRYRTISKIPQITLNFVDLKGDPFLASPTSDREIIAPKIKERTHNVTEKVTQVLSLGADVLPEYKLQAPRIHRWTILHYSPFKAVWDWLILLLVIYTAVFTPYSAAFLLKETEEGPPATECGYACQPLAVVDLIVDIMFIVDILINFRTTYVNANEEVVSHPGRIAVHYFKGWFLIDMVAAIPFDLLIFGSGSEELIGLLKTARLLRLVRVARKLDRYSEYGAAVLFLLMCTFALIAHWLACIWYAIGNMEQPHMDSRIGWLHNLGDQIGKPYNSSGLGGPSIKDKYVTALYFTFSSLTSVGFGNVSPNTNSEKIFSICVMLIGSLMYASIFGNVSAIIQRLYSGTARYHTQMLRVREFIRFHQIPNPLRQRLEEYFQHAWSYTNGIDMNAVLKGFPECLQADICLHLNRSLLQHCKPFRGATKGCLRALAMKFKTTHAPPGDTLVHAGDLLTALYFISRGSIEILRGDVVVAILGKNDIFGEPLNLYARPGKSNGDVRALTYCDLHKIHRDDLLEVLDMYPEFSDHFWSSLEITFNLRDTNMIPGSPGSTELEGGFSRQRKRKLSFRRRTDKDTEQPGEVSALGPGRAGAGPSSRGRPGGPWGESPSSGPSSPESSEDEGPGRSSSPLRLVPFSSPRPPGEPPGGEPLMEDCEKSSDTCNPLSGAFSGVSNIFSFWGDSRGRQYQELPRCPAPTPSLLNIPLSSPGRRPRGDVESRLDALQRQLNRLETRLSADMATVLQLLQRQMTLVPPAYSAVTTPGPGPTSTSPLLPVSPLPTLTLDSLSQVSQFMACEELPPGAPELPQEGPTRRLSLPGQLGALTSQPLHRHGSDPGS
Series [6] concerns the target T1, Cytochrome P450 1A2 (Homo sapiens, UniProt P05177).
T1 sequence (P05177 whole entry): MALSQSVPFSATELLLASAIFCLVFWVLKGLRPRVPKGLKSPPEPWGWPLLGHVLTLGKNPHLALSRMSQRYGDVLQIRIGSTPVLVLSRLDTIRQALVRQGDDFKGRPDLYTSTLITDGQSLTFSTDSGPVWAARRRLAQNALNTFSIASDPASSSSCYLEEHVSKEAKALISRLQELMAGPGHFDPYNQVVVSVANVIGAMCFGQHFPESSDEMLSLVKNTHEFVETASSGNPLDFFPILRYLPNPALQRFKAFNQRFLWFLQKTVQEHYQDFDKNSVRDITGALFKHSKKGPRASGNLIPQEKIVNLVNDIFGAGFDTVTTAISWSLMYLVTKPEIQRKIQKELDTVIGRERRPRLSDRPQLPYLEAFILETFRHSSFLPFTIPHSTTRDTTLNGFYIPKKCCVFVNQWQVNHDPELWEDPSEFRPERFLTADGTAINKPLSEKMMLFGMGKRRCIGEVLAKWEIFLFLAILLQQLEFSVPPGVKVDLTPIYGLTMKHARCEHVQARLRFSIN
The experiment in a line: Inhibition of CYP1A2 (unknown origin). It is filed as ADME.

In series [7] the target is T2, Phosphatidylinositol 4,5-bisphosphate 3-kinase catalytic subunit delta isoform (Mus musculus, UniProt O35904).
T2 sequence (O35904 whole entry): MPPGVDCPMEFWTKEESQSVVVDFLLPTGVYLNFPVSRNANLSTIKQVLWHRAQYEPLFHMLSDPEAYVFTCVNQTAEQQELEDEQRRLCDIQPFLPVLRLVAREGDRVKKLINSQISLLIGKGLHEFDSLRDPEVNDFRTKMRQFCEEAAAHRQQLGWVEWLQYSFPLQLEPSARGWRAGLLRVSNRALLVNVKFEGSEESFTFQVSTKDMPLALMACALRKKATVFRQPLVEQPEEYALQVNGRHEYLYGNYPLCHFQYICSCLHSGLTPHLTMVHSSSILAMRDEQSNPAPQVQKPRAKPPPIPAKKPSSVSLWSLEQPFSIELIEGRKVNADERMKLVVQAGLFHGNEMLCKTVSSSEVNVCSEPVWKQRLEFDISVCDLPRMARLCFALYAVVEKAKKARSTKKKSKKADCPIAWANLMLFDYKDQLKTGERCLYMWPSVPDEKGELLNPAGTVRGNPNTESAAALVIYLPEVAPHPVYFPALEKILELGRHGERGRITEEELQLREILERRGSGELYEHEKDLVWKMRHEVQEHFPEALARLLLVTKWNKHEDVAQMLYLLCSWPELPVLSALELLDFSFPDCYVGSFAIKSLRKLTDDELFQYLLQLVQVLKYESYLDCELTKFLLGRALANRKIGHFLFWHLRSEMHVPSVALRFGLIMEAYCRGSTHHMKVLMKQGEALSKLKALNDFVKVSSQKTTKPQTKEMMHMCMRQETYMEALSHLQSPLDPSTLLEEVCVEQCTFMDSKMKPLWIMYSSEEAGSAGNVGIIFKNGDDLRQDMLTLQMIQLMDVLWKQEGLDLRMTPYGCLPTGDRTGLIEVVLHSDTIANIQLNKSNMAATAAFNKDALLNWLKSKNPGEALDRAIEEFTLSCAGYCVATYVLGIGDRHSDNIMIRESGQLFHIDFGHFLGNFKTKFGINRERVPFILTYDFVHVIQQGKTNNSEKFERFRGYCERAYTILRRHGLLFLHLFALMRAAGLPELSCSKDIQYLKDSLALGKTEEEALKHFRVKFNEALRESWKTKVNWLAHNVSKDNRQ
Description: Inhibition of mouse PI3Kdelta.

In series [8] the target is Cytochrome P450 2C19 (Homo sapiens, UniProt P33261). The experiment in a line: Inhibition of CYP2C19 (unknown origin). It is filed as ADME.
Sequence of Cytochrome P450 2C19 (P33261 whole entry, canonical isoform): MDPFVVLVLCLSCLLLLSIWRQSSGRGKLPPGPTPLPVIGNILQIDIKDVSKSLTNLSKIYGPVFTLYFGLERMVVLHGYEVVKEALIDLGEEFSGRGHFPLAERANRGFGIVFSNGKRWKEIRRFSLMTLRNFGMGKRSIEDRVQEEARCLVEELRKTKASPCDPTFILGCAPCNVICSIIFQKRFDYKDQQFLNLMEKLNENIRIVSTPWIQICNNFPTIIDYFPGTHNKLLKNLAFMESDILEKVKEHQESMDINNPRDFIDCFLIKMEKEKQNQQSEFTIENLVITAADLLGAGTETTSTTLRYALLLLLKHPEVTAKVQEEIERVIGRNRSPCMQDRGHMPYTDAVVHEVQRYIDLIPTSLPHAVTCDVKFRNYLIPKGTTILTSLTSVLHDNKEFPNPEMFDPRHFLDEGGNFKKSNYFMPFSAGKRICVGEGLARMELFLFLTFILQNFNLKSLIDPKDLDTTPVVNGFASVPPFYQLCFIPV
For series [9], the target named is T3, Phosphatidylinositol 4,5-bisphosphate 3-kinase catalytic subunit delta isoform (Mus musculus) (UniProt O35904).
T3 sequence (whole entry): T2 sequence (O35904 whole entry)
Description: Inhibition of PI3Kdelta in Foxp3-GFP C57BL/6 mouse assessed as reduction in Treg population at 30 to 100 mg/kg administered upto 7 days. It is filed as organism-based. Set-up: scale not given: the % may be the effect or the level left. Particulars: dose 30-100 mg/kg, time day <=7. The gist of the method: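 C57BL/6 Foxp3-GFP reporter mice were dosed at 30 and 100 mg/kg/day for up to 7 days. Treg population was monitored by bioluminescence imaging 10 min after ip injection of 3 mg luciferin. Radiance was quantified as photons/s/cm²/steradian. Diphtheria toxin served as a positive control.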

Series [10] is described as follows: Intrinsic clearance in dog hepatocytes. The format is ADME, cell-based, Canis lupus familiaris, Hepatocyte. The following applies: read-out: CLH.

Sequence of Cytochrome P450 2D6 (P10635 whole entry): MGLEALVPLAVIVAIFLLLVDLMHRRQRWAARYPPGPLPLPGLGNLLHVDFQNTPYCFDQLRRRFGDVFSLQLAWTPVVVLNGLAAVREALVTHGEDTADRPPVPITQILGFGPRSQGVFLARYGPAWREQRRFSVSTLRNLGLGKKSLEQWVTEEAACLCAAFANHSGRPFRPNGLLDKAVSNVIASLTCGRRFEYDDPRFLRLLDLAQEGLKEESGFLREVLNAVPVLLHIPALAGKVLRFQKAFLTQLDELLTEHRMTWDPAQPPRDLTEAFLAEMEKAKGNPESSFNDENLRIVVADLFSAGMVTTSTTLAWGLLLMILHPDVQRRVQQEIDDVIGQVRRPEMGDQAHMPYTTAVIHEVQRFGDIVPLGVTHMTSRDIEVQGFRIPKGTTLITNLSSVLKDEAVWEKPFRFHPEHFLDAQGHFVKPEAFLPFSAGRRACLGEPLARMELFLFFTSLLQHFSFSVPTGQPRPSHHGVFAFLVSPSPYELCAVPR

`CCn1c(-c2cnc(C)nc2)nc2c(N[C@H]3CCN(C(=O)C4CC4)C3)ncnc21`: the fraction unbound is 0.7 in series [1] and 0.47 in series [4]. The IC50 in series [2] was greater than 50 µM; in [5], greater than 50 µM; in series [6] it was greater than 50 µM; in series [7], 0.0022 µM; in [8] it was greater than 50 µM. The half-life in [3] is 48 min. Moreover, in series [9], the Activity came to 70%. Further, the CLint scaled in [10] was less than 2 mL/min/kg.

Values taken from ChEMBL document CHEMBL4834420, “Projected Dose Optimization of Amino- and Hydroxypyrrolidine Purine PI3Kδ Immunomodulators” (J Med Chem, 2021).
